ChEMBL document CHEMBL3352143, “Cytotoxic and anti-inflammatory prenylated benzoylphloroglucinols and xanthones from the twigs of Garcinia esculenta” (J Nat Prod, 2014)

Key:
HepG2 = assay: Cytotoxicity against human HepG2 cells by MTT assay; format: functional, cell-based
Method in brief: (§1)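 MTT viability read-out, run in parallel on human HepG2 (hepatocellular carcinoma), MCF-7 and MDA-MB-231 (breast adenocarcinoma) cancer lines and HL-7702 normal human hepatic cells. Paclitaxel was the positive control, and results are expressed as IC50.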

MCF7 = assay: Cytotoxicity against human MCF7 cells by MTT assay; format: functional, cell-based; method in brief: as §1
MDA-MB-231 = assay: Cytotoxicity against human MDA-MB-231 cells by MTT assay; format: functional, cell-based; method in brief: as §1
[1] = Cytotoxicity against human HL7702 cells by MTT assay; format: cell-based; settings: L02; method in brief: as §1
RAW264.7 = assay: Anti-inflammatory activity in mouse RAW264.7 cells assessed as inhibition of IFN-gamma plus LPS-induced NO production; format: functional, cell-based
Method in brief: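 Murine macrophage RAW264.7 cells stimulated with IFN-γ plus LPS; NO output quantified as nitrite in the medium. Indomethacin served as positive control, and results are expressed as IC50.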

## CC(C)=CCc1c(O)cc(O)c2oc3cc(O)cc(O)c3c(=O)c12
HepG2
  IC50: > 10 µM
MCF7
  IC50: > 10 µM
MDA-MB-231
  IC50: > 10 µM
[1]
  IC50: > 10 µM
RAW264.7
  IC50: 6.4 µM

## CC1(C)C=Cc2c(c(O)cc3oc4cc(O)cc(O)c4c(=O)c23)O1 [TOXYLOXANTHONE B]
HepG2
  IC50: > 10 µM
MCF7
  IC50: > 10 µM
MDA-MB-231
  IC50: > 10 µM
[1]
  IC50: > 10 µM
RAW264.7
  IC50: > 50 µM

## C=C(C)C(O)C[C@H](C[C@@]12C[C@@H](CC=C(C)C)C(C)(C)[C@@](CC=C(C)C)(C(=O)C(C(=O)c3ccc(O)c(O)c3)=C1O)C2=O)C(=C)C (stereo not given in full) [GARCIMULTIFLORONE E]
HepG2
  IC50: > 10 µM
MCF7
  IC50: 9.8 µM
MDA-MB-231
  IC50: > 10 µM
[1]
  IC50: > 10 µM
RAW264.7
  IC50: 1.1 µM

## CC1(C)Oc2cc3oc4ccc(O)cc4c(=O)c3c(O)c2CC1O (stereo not given)
HepG2
  IC50: > 10 µM
MCF7
  IC50: > 10 µM
MDA-MB-231
  IC50: > 10 µM
[1]
  IC50: > 10 µM
RAW264.7
  IC50: 15.9 µM

## C=C(C)C(CC=C(C)C)C[C@@]12C[C@@H](C[C@H](O)C(C)(C)OC)C(C)(C)[C@@](CC=C(C)C)(C(=O)C(C(=O)c3ccc(O)c(O)c3)=C1O)C2=O (stereo not given in full)
HepG2
  IC50: > 10 µM
MCF7
  IC50: > 10 µM
MDA-MB-231
  IC50: > 10 µM
[1]
  IC50: > 10 µM
RAW264.7
  IC50: 24.9 µM

## C=C(C)C(C[C@H](O)C(=C)C)C[C@@]12C[C@@H](CC=C(C)C)C(C)(C)[C@@](CC=C(C)C)(C(=O)C(C(=O)c3ccc(O)c(O)c3)=C1O)C2=O (stereo not given in full)
HepG2
  IC50: > 10 µM
MCF7
  IC50: > 10 µM
MDA-MB-231
  IC50: > 10 µM
[1]
  IC50: > 10 µM
RAW264.7
  IC50: 29.1 µM

## CC(C)=CC[C@H]1C[C@@]23C[C@@H](CC=C(C)C)C(C)(C)[C@@](CC=C(C)C)(C(=O)C(C(=O)c4ccc(O)c(O)c4)=C2OC1(C)C)C3=O [CAMBOGIN]
HepG2
  IC50: 7.3 µM
MCF7
  IC50: 4.8 µM
MDA-MB-231
  IC50: 5.7 µM
[1]
  IC50: 9.3 µM
RAW264.7
  IC50: 19.2 µM

## COc1ccc2c(c1)c(CC(=O)O)c(C)n2C(=O)c1ccc(Cl)cc1 [INDOMETHACIN]
RAW264.7
  IC50: 3.9 µM

## C=C(C)C(CC=C(C)C)C[C@]12C[C@H](CC=C(C)C)C(C)(C)[C@](CC=C(C)C)(C(=O)c3c1oc1cc(O)c(O)cc1c3=O)C2=O (stereo not given in full)
HepG2
  IC50: > 10 µM
MCF7
  IC50: > 10 µM
MDA-MB-231
  IC50: > 10 µM
[1]
  IC50: > 10 µM
RAW264.7
  IC50: 17 µM

## CC(C)=CCc1cc(O)c(O)c2oc3cc4c(c(O)c3c(=O)c12)C=CC(C)(C)O4
HepG2
  IC50: > 10 µM
MCF7
  IC50: > 10 µM
MDA-MB-231
  IC50: > 10 µM
[1]
  IC50: > 10 µM
RAW264.7
  IC50: > 50 µM

## CC(C)=CC[C@H]1C[C@@]23C[C@H](CC=C(C)C)C(C)(C)[C@@](CC=C(C)C)(C(=O)C(OC(=O)c4ccc(O)c(O)c4)=C2OC1(C)C)C3=O
HepG2
  IC50: > 10 µM
MCF7
  IC50: > 10 µM
MDA-MB-231
  IC50: > 10 µM
[1]
  IC50: > 10 µM
RAW264.7
  IC50: 39.1 µM

## C=C(C)C(O)C[C@H](C[C@]12C[C@@H](CC=C(C)C)C(C)(C)[C@](CC=C(C)C)(C1=O)c1oc3cc(O)c(O)cc3c(=O)c1C2=O)C(=C)C (stereo not given in full)
HepG2
  IC50: > 10 µM
MCF7
  IC50: > 10 µM
MDA-MB-231
  IC50: > 10 µM
[1]
  IC50: > 10 µM
RAW264.7
  IC50: 12.9 µM

## C=C(C)[C@H](CC=C(C)C)C[C@@]12C[C@@H](CC=C(C)C)C(C)(C)[C@@](CC=C(C)C)(C(=O)C(C(=O)c3ccc(O)c(O)c3)=C1O)C2=O [GUTTIFERONE F]
HepG2
  IC50: > 10 µM
MCF7
  IC50: > 10 µM
MDA-MB-231
  IC50: 7.9 µM
[1]
  IC50: 9.6 µM
RAW264.7
  IC50: 14.1 µM

## C=C(C)[C@@H]1C[C@]23C[C@H](CC=C(C)C)C(C)(C)[C@](CC=C(C)C)(C(=O)C(C(=O)c4ccc(O)c(O)c4)=C2O[C@H]1C=C(C)C)C3=O [GARCINIALIPTONE B]
HepG2
  IC50: > 10 µM
MCF7
  IC50: > 10 µM
MDA-MB-231
  IC50: > 10 µM
[1]
  IC50: > 10 µM
RAW264.7
  IC50: 21.3 µM

## CC(=O)O[C@H]1C(=O)[C@@]2(C)[C@H]([C@H](OC(=O)c3ccccc3)[C@]3(O)C[C@H](OC(=O)[C@H](O)[C@@H](NC(=O)c4ccccc4)c4ccccc4)C(C)=C1C3(C)C)[C@]1(OC(C)=O)CO[C@@H]1C[C@@H]2O [PACLITAXEL]
HepG2
  IC50: 0.0046 µM
MCF7
  IC50: 0.0015 µM
MDA-MB-231
  IC50: 0.0082 µM
[1]
  IC50: 1.1 µM

## CC(C)=CCc1c(O)cc2oc3ccc(O)cc3c(=O)c2c1O
HepG2
  IC50: > 10 µM
MCF7
  IC50: > 10 µM
MDA-MB-231
  IC50: > 10 µM
[1]
  IC50: > 10 µM
RAW264.7
  IC50: 21.3 µM

## CC1(C)C=Cc2c(cc3oc4ccc(O)cc4c(=O)c3c2O)O1
HepG2
  IC50: > 10 µM
MCF7
  IC50: > 10 µM
MDA-MB-231
  IC50: 6.1 µM
[1]
  IC50: 6.6 µM
RAW264.7
  IC50: > 50 µM

## C=C(C)C(CC=C(C)C)C[C@@]12C[C@H]3[C@@H](C=C(C)C)[C@@](C(=O)c4ccc(O)c(O)c4)(C1=O)C(=O)[C@@](CC=C(C)C)(C2=O)C3(C)C (stereo not given in full)
HepG2
  IC50: > 10 µM
MCF7
  IC50: > 10 µM
MDA-MB-231
  IC50: 9.1 µM
[1]
  IC50: > 10 µM
RAW264.7
  IC50: > 50 µM

## O=c1c2cc(O)c(O)cc2oc2cc(O)cc(O)c12
HepG2
  IC50: > 10 µM
MCF7
  IC50: > 10 µM
MDA-MB-231
  IC50: > 10 µM
[1]
  IC50: > 10 µM
RAW264.7
  IC50: 43 µM

## CC1(C)CCc2c(c(O)cc3oc4cc(O)cc(O)c4c(=O)c23)O1 [HYPERXANTHONE E]
HepG2
  IC50: > 10 µM
MCF7
  IC50: > 10 µM
MDA-MB-231
  IC50: > 10 µM
[1]
  IC50: > 10 µM
RAW264.7
  IC50: 4 µM

## CC(C)=CCc1c(O)cc2oc3cc(O)c(O)c(CC=C(C)C)c3c(=O)c2c1O
HepG2
  IC50: > 10 µM
MCF7
  IC50: > 10 µM
MDA-MB-231
  IC50: 6.6 µM
[1]
  IC50: > 10 µM
RAW264.7
  IC50: > 50 µM

## C=C(C)C(C[C@@H](O)C(=C)C)C[C@@]12C[C@@H](CC=C(C)C)C(C)(C)[C@@](CC=C(C)C)(C(=O)C(C(=O)c3ccc(O)c(O)c3)=C1O)C2=O (stereo not given in full)
HepG2
  IC50: > 10 µM
MCF7
  IC50: > 10 µM
MDA-MB-231
  IC50: > 10 µM
[1]
  IC50: > 10 µM
RAW264.7
  IC50: 19.1 µM

## CC1=C[C@H]2c3c(c(O)c(O)c4oc5cc(O)cc(O)c5c(=O)c34)[C@H](c3cc(O)c(O)c4oc5cc(O)cc(O)c5c(=O)c34)[C@H]2C(C)(C)C1
HepG2
  IC50: > 10 µM
MCF7
  IC50: > 10 µM
MDA-MB-231
  IC50: > 10 µM
[1]
  IC50: > 10 µM
RAW264.7
  IC50: 41.9 µM
